Results taken from ChEMBL document CHEMBL1126705, “16 beta-([18F]fluoro)estrogens: systematic investigation of a new series of fluorine-18-labeled estrogens as potential imaging agents for estrogen-receptor-positive breast tumors” (J Med Chem, 1993).

Tests used:
[1] = molecular target: T1, Estrogen receptor (Rattus norvegicus) (UniProt P06211+Q62986)
[2] = molecular target: T2, Alpha-fetoprotein (Rattus norvegicus) (UniProt P02773); test: Relative binding affinity for Alphafetoprotein
T2 sequence (whole entry): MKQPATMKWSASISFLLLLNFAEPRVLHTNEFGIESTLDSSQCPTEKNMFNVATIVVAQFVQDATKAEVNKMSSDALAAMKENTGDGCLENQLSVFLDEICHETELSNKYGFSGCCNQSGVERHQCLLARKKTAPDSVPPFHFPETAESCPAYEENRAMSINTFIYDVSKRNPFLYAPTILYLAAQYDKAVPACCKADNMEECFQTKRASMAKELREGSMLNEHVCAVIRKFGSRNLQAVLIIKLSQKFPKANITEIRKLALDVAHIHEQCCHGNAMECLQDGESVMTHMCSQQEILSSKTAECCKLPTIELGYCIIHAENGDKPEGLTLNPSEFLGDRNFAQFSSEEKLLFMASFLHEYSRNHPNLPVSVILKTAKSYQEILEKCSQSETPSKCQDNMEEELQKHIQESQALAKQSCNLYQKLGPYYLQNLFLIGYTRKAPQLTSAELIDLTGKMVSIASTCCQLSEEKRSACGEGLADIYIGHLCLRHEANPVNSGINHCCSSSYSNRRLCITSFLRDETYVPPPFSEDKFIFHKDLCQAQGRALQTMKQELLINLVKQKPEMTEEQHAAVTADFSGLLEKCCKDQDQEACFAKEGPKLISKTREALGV

[3] = Partition coefficient (logP); format: physicochemical; conditions: octanol/water
Procedure, shortened: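 Octanol/water log P estimated from log k'w measured by reversed-phase HPLC (Minick method) on a C8 silica column.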

[4] = molecular target: T1, Estrogen receptor (Rattus norvegicus); remark: listed apart in the source
[5] = molecular target: T3, Sex hormone-binding globulin (Homo sapiens) (UniProt P04278); test: Relative binding affinity against sex steroid binding protein (SBP)
T3 sequence (whole entry): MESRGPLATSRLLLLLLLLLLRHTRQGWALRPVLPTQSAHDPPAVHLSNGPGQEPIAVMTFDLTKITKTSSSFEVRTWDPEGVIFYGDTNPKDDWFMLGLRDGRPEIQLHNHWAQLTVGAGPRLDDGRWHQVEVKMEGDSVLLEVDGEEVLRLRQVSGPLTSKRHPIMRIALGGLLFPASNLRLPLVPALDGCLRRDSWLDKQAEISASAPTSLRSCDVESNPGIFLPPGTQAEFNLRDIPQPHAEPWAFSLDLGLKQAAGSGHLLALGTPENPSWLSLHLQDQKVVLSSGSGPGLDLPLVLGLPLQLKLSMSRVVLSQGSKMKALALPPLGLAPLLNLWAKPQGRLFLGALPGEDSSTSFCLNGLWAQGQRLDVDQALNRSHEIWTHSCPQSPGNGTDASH

[6] = test system: Rattus norvegicus; test: Tested in vivo for the biodistribution in rat liver at 1 hour after intravenous dose of 50 microCi of drug in 10%ethanol saline; format: ADME, organism-based
Procedure, shortened: (§1)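 Immature (25-day-old) female Sprague-Dawley rats, ether-anesthetized, given the fluorine-18-labeled estrogen by femoral vein injection in 10% ethanol saline. […] Other groups were killed by decapitation at 1 or 3 h. Blood and organs were weighed and gamma-counted. Data are % injected dose/g, mean ± SD, typically n = 5 per group.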

[7] = test system: Rattus norvegicus; test: Tested in vivo for the biodistribution in rat liver after 3 hours following an intravenous dose of 50 microCi of drug in 10%ethanol saline; format: ADME, organism-based
Procedure, shortened: as §1

[8] = test system: Rattus norvegicus; test: Tested in vivo for the biodistribution in rat uterus/blood at 1 hour after intravenous dose of 50 microCi of the drug and 15 ug of estradiol; format: ADME, organism-based
Procedure, shortened: (§2)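 Female Sprague-Dawley rats, 25 days old (~40–53 g), ether-anesthetized, given the 18F-labeled estrogen iv via femoral vein in 10% ethanol saline. […] Others were sacrificed by decapitation at 1 or 3 h. Blood and organs were excised, weighed and gamma counted as % injected dose/g, mean ± SD, typically n = 5 (4–6).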

[9] = test system: Rattus norvegicus; test: Tested in vivo for the biodistribution in rat uterus at 1 hour after intravenous dose of 50 microCi of the drug and 15 ug of estradiol; format: ADME, organism-based
Procedure, shortened: as §2

[10] = test system: Rattus norvegicus; test: Tested in vivo for the biodistribution in rat fat at 1 hour after intravenous dose of 50 microCi of drug in 10%ethanol saline; format: ADME, organism-based, Adipose tissue
Procedure, shortened: (§3)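 Ether-anesthetized 25-day-old female Sprague-Dawley rats (~40–53 g) got the [18F] tracer in 10% ethanol saline via femoral vein. Rats were decapitated at 1 or 3 h, and blood and organs were weighed and gamma-counted. Values are % injected dose/g as mean ± SD, n = 5 per time point.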

[11] = test system: Rattus norvegicus; test: Tested in vivo for the biodistribution in rat uterus/blood at 1 hour after intravenous dose of 50 microCi of drug in 10%ethanol saline; format: ADME, organism-based
Procedure, shortened: as §2

[12] = test system: Rattus norvegicus; test: Tested in vivo for the biodistribution in rat liver at 1 hour after intravenous dose of 50 microCi of the drug and 15 u g of estradiol; format: ADME, organism-based
Procedure, shortened: as §1

[13] = test system: Rattus norvegicus; test: Tested in vivo for the biodistribution in rat uterus after 3 hours following an intravenous dose of 50 microCi of drug in 10%ethanol saline; format: ADME, organism-based
Procedure, shortened: as §1

[14] = test system: Rattus norvegicus; test: Tested in vivo for the biodistribution in rat ovaries at 1 hour after intravenous dose of 50 microCi of the drug and 15 ug of estradiol; format: ADME, organism-based, Female gonad
Procedure, shortened: as §1

[15] = test system: Rattus norvegicus; test: Tested in vivo for the biodistribution in rat bone at 1 hour after intravenous dose of 50 microCi of drug in 10%ethanol saline; format: ADME, organism-based, Bone element
Procedure, shortened: as §3

[16] = test system: Rattus norvegicus; test: Tested in vivo for the biodistribution in rat fat after 3 hours following an intravenous dose of 50 microCi of drug in 10%ethanol saline; format: ADME, organism-based, Adipose tissue
Procedure, shortened: as §3

[17] = test system: Rattus norvegicus; test: Tested in vivo for the biodistribution in rat fat at 1 hour after intravenous dose of 50 microCi of the drug and 15 ug of estradiol; format: ADME, organism-based, Adipose tissue
[18] = test system: Rattus norvegicus; test: Tested in vivo for the biodistribution in blood of female rat after 3 hours following an intravenous dose of 50 microCi of drug in 10%ethanol saline; format: ADME, organism-based
Procedure, shortened: as §3

[19] = test system: Rattus norvegicus; test: Tested in vivo for the biodistribution in rat ovaries at 1 hour after intravenous dose of 50 microCi of drug in 10%ethanol saline; format: ADME, organism-based, Female gonad
Procedure, shortened: as §1

[20] = test system: Rattus norvegicus; test: Tested in vivo for the biodistribution in rat uterus at 1 hour after intravenous dose of 50 microCi of drug in 10%ethanol saline; format: ADME, organism-based
Procedure, shortened: as §2

[21] = test system: Rattus norvegicus; test: Tested in vivo for the biodistribution in rat bone after 3 hours following an intravenous dose of 50 microCi of drug in 10%ethanol saline; format: ADME, organism-based, Bone element
Procedure, shortened: as §3

[22] = test system: Rattus norvegicus; test: Tested in vivo for the biodistribution in rat muscle after 3 hours following an intravenous dose of 50 microCi of drug in 10%ethanol saline; format: ADME, organism-based, Muscle tissue
Procedure, shortened: as §1

[23] = test system: Rattus norvegicus; test: Tested in vivo for the biodistribution in rat kidney at 1 hour after intravenous dose of 50 microCi of the drug and 15 u g of estradiol; format: ADME, organism-based
Procedure, shortened: as §1

[24] = test system: Rattus norvegicus; test: Tested in vivo for the biodistribution in rat muscle at 1 hour after intravenous dose of 50 microCi of the drug and 15 ug of estradiol; format: ADME, organism-based, Muscle tissue
Procedure, shortened: as §1

[25] = test system: Rattus norvegicus; test: Tested in vivo for the biodistribution in rat ovaries after 3 hours following an intravenous dose of 50 microCi of drug in 10%ethanol saline; format: ADME, organism-based, Female gonad
Procedure, shortened: as §1

[26] = test system: Rattus norvegicus; test: Tested in vivo for the biodistribution in blood of female rat at 1 hour after intravenous dose of 50 microCi of the drug and 15 u g of estradiol; format: ADME, organism-based
[27] = test system: Rattus norvegicus; test: Tested in vivo for the biodistribution in rat muscle at 1 hour after intravenous dose of 50 microCi of drug in 10%ethanol saline; format: ADME, organism-based, Muscle tissue
Procedure, shortened: as §1

[28] = test system: Rattus norvegicus; test: Tested in vivo for the biodistribution in rat kidney after 3 hours following an intravenous dose of 50 microCi of drug in 10%ethanol saline; format: ADME, organism-based
Procedure, shortened: as §3

[29] = test system: Rattus norvegicus; test: Tested in vivo for the biodistribution in rat uterus/muscle after 3 hours following an intravenous dose of 50 microCi of drug in 10%ethanol saline; format: ADME, organism-based, Muscle tissue
Procedure, shortened: as §2

[30] = test system: Rattus norvegicus; test: Tested in vivo for the biodistribution in blood of female rat at 1 hour after intravenous dose of 50 microCi of drug in 10%ethanol saline; format: ADME, organism-based
Procedure, shortened: as §3

[31] = test system: Rattus norvegicus; test: Tested in vivo for the biodistribution in rat thymus at 1 hour after intravenous dose of 50 microCi of the drug and 15 ug of estradiol; format: ADME, organism-based
Procedure, shortened: as §1

[32] = test system: Rattus norvegicus; test: Tested in vivo for the biodistribution in rat bone at 1 hour after intravenous dose of 50 microCi of the drug and 15 ug of estradiol; format: ADME, organism-based, Bone element
[33] = test system: Rattus norvegicus; test: Tested in vivo for the biodistribution in rat thymus at 1 hour after intravenous dose of 50 microCi of drug in 10%ethanol saline; format: ADME, organism-based
Procedure, shortened: as §1

[34] = test system: Rattus norvegicus; test: Tested in vivo for the biodistribution in rat uterus/muscle at 1 hour after intravenous dose of 50 microCi of drug in 10%ethanol saline; format: ADME, organism-based, Muscle tissue
Procedure, shortened: as §2

[35] = test system: Rattus norvegicus; test: Tested in vivo for the biodistribution in rat uterus/muscle at 1 hour after intravenous dose of 50 microCi of the drug and 15 ug of estradiol; format: ADME, organism-based, Muscle tissue
Procedure, shortened: as §2

[36] = test system: Rattus norvegicus; test: Tested in vivo for the biodistribution in rat uterus/blood after 3 hours following an intravenous dose of 50 microCi of drug in 10%ethanol saline; format: ADME, organism-based
Procedure, shortened: as §2

[37] = test system: Rattus norvegicus; test: Tested in vivo for the biodistribution in rat thymus after 3 hours following an intravenous dose of 50 microCi of drug in 10%ethanol saline; format: ADME, organism-based
Procedure, shortened: as §1

[38] = test system: Rattus norvegicus; test: Tested in vivo for the biodistribution in rat kidney at 1 hour after intravenous dose of 50 microCi of drug in 10%ethanol saline; format: ADME, organism-based
Procedure, shortened: as §3

Work on `C#C[C@]1(O)CC[C@H]2[C@@H]3CCc4cc(O)ccc4[C@H]3[C@@H](OC)C[C@@]21C` [MOXESTROL] yielded an NSB [1] of 0.76, a relative binding affinity (RBA) [2] of 0.023 and a logP [3] of 3.01. For the same compound, the BSI [4] was 243 and the relative binding affinity (RBA) [5] was 0.071.

For `C#C[C@]1(O)[C@@H](F)C[C@H]2[C@@H]3CCc4cc(O)ccc4[C@H]3[C@@H](OC)C[C@@]21C`, the Injected [6] was 3.244%, the Injected [7] was 2.129% and the Injected [8] was 7.52%. The NSB [1] was 0.67, the Injected [9] was 2.548% and the Injected [10] was 1.538%. The Injected [11] was 66.26%, the Injected [12] was 3.708% and the Injected [13] was 12.99%. It also gave an Injected [14] of 1.661%, an Injected [15] of 1.384% and an Injected [16] of 0.858%. For the same compound, the Injected [17] was 0.679%, the Injected [18] was 0.101% and the Injected [19] was 5.2%. It also gave an Injected [20] of 18.26%, a relative binding affinity (RBA) [2] of less than 0.01 and an Injected [21] of 2.007%. It also gave an Injected [22] of 0.389%, a logP [3] of 2.87 and an Injected [23] of 1.038%. The Injected [24] was 0.525%, the Injected [25] was 3.51% and the Injected [26] was 0.38%. It also gave an Injected [27] of 0.739%, an Injected [28] of 0.973% and an Injected [29] of 32.76%. The Injected [30] was 0.284%, the Injected [31] was 0.44% and the Injected [32] was 1.477%. It also gave a BSI [4] of 116, an Injected [33] of 0.852% and an Injected [34] of 24.31%. The Injected [35] was 5.25%, the relative binding affinity (RBA) [5] was 0.037 and the Injected [36] was 129.8%. The Injected [37] was 0.454% and the Injected [38] was 1.961%.

Compound `C#C[C@]1(O)CC[C@H]2[C@@H]3CCc4cc(O)ccc4[C@H]3CC[C@@]21C` [ETHINYL ESTRADIOL] has a relative binding affinity (RBA) [2] of 3.51, a logP [3] of 3.42 and a relative binding affinity (RBA) [5] of 1.81.

`C[C@]12CC[C@@H]3c4ccc(O)cc4CC[C@H]3[C@@H]1CC[C@@H]2O` [ESTRADIOL] showed a relative binding affinity (RBA) [2] of 100, a logP [3] of 3.26 and a relative binding affinity (RBA) [5] of 100.
